Reference: ChEMBL document CHEMBL1152161, “A facile synthesis, antibacterial, and antitubercular studies of some piperidin-4-one and tetrahydropyridine derivatives” (2008)
Values after ≈ are worked out from the molar mass of the structure shown. Active and inactive are the calls of the source. No cut-off for these calls is given here.

Assays:
[1] = test system: Staphylococcus aureus; test: Antibacterial activity against methicillin-resistant Staphylococcus aureus by broth micro dilution method; format: functional
Method in brief: (§1)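 MIC90 was determined by broth microdilution following NCCLS methods. Linezolid and trovafloxacin were run as positive controls, with DMSO as the negative control. Compounds were tested up to a top concentration of 128.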

[2] = test system: Enterococcus faecalis; test: Antibacterial activity against Enterococcus faecalis by broth micro dilution method; format: functional
Method in brief: (§2)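 MIC90 was found by broth microdilution following NCCLS methods. Compounds were tested up to a top concentration of […]. Linezolid and trovafloxacin served as positive controls and DMSO as the negative control.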

[3] = test system: Staphylococcus aureus; test: Antibacterial activity against Staphylococcus aureus at 128 ug/mL by broth micro dilution method; format: functional, organism-based
[4] = test system: Staphylococcus epidermidis; test: Antibacterial activity against Staphylococcus epidermidis at 128 ug/mL by broth micro dilution method; format: functional, organism-based
[5] = test system: Staphylococcus epidermidis; test: Antibacterial activity against methicillin-resistant Staphylococcus epidermidis at 128 ug/mL by broth micro dilution method; format: functional, organism-based; method in brief: as §1
[6] = test system: Enterococcus faecalis; test: Antibacterial activity against vancomycin-resistant Enterococcus faecalis at 128 ug/mL by broth micro dilution method; format: functional, organism-based; method in brief: as §1
[7] = test system: Enterococcus faecalis; test: Antibacterial activity against vancomycin and linezolid-resistant Enterococcus faecalis at 128 ug/mL by broth micro dilution method; format: functional, organism-based; method in brief: as §1
[8] = test system: Enterococcus faecium; test: Antibacterial activity against Enterococcus faecium at 128 ug/mL by broth micro dilution method; format: functional, organism-based
[9] = test system: Enterococcus faecium; test: Antibacterial activity against vancomycin-resistant Enterococcus faecium at 128 ug/mL by broth micro dilution method; format: functional, organism-based; method in brief: as §1
[10] = test system: Escherichia coli; test: Antibacterial activity against Escherichia coli LCB0010 at 128 ug/mL by broth micro dilution method; format: functional, organism-based
[11] = test system: Escherichia coli; test: Antibacterial activity against Escherichia coli LCB0011 at 128 ug/mL by broth micro dilution method; format: functional, organism-based
[12] = test system: Escherichia coli; test: Antibacterial activity against Escherichia coli LCB0012 at 128 ug/mL by broth micro dilution method; format: functional, organism-based
[13] = test system: Pseudomonas aeruginosa; test: Antibacterial activity against Pseudomonas aeruginosa at 128 ug/mL by broth micro dilution method; format: functional, organism-based
[14] = test system: Klebsiella pneumoniae; test: Antibacterial activity against Klebsiella pneumoniae at 128 ug/mL by broth micro dilution method; format: functional, organism-based
[15] = test system: Haemophilus influenzae; test: Antibacterial activity against Haemophilus influenzae at 128 ug/mL by broth micro dilution method; format: functional, organism-based
[16] = test system: Moraxella catarrhalis; test: Antibacterial activity against Moraxella catarrhalis at 128 ug/mL by broth micro dilution method; format: functional, organism-based
[17] = test system: Mycobacterium tuberculosis; test: Antitubercular activity against Mycobacterium tuberculosis H37Rv ATCC 27294 at 256 ug/mL by radiometric respiratory technique; format: functional, organism-based
[18] = test system: Staphylococcus aureus; test: Antibacterial activity against Staphylococcus aureus by broth micro dilution method; format: functional; method in brief: as §2
[19] = test system: Staphylococcus epidermidis; test: Antibacterial activity against Staphylococcus epidermidis by broth micro dilution method; format: functional; method in brief: as §1
[20] = test system: Enterococcus faecalis; test: Antibacterial activity against vancomycin-resistant Enterococcus faecalis by broth micro dilution method; format: functional; method in brief: as §1
[21] = test system: Enterococcus faecalis; test: Antibacterial activity against vancomycin and linezolid-resistant Enterococcus faecalis by broth micro dilution method; format: functional; method in brief: as §1
[22] = test system: Enterococcus faecium; test: Antibacterial activity against Enterococcus faecium by broth micro dilution method; format: functional; method in brief: as §2
[23] = test system: Enterococcus faecium; test: Antibacterial activity against vancomycin-resistant Enterococcus faecium by broth micro dilution method; format: functional; settings: Enterococcus faecium; method in brief: as §1
[24] = test system: Escherichia coli; test: Antibacterial activity against Escherichia coli LCB0011 by broth micro dilution method; format: functional; method in brief: as §2
[25] = test system: Escherichia coli; test: Antibacterial activity against Escherichia coli LCB0012 by broth micro dilution method; format: functional; method in brief: as §2
[26] = test system: Pseudomonas aeruginosa; test: Antibacterial activity against Pseudomonas aeruginosa by broth micro dilution method; format: functional; method in brief: as §2
[27] = test system: Klebsiella pneumoniae; test: Antibacterial activity against Klebsiella pneumoniae by broth micro dilution method; format: functional; method in brief: as §2
[28] = test system: Haemophilus influenzae; test: Antibacterial activity against Haemophilus influenzae by broth micro dilution method; format: functional; method in brief: as §2
[29] = test system: Moraxella catarrhalis; test: Antibacterial activity against Moraxella catarrhalis by broth micro dilution method; format: functional; method in brief: as §2
[30] = test system: Escherichia coli; test: Antibacterial activity against Escherichia coli LCB0010 by broth micro dilution method; format: functional; method in brief: as §2
[31] = test system: Staphylococcus epidermidis; test: Antibacterial activity against methicillin-resistant Staphylococcus epidermidis by broth micro dilution method; format: functional; method in brief: as §1
[32] = test system: Mycobacterium tuberculosis; test: Antitubercular activity against Mycobacterium tuberculosis H37Rv ATCC 27294 by radiometric respiratory technique; format: functional
[33] = test system: Mycobacterium tuberculosis; test: Antitubercular potency, ratio of Isoniazid MIC to drug MIC against Mycobacterium tuberculosis H37Rv ATCC 27294; format: functional
[34] = test system: Mycobacterium tuberculosis; test: Antitubercular potency, ratio of Rifampicin MIC to drug MIC against Mycobacterium tuberculosis H37Rv ATCC 27294; format: functional

SMILES | MIC90 [1] [µg/mL] | MIC90 [2] [µg/mL] | Activity [10] | Activity [11] | Activity [12] | Activity [13] | Activity [14] | Activity [15] | MIC90 [18] [µg/mL] | MIC90 [19] [µg/mL] | MIC90 [20] [µg/mL] | MIC90 [21] [µg/mL] | MIC90 [22] [µg/mL] | MIC90 [23] [µg/mL] | MIC90 [24] [µg/mL] | MIC90 [26] [µg/mL] | MIC90 [27] [µg/mL] | MIC90 [29] [µg/mL] | MIC90 [31] [µg/mL] | MIC [32] [µg/mL] | also measured
CCOC(=O)C1=C(OS(=O)(=O)c2cccc([N+](=O)[O-])c2)CC(c2ccccc2)N(C(=O)CCl)C1c1ccccc1 (stereo not given) | 128 (≈ 219 µM) | 128 (≈ 219 µM) | inactive | inactive | inactive | inactive | inactive | inactive |  |  |  |  |  |  |  |  |  |  |  |  | Activity [3]: inactive; Activity [4]: inactive; Activity [5]: inactive; Activity [6]: inactive; Activity [7]: inactive; Activity [8]: inactive; Activity [9]: inactive; Activity [16]: inactive; Activity [17]: inactive
N[C@@H]1[C@H]2CN(c3nc4c(cc3F)c(=O)c(C(=O)O)cn4-c3ccc(F)cc3F)C[C@@H]12 [TROVAFLOXACIN] | 1 (≈ 2.4 µM) | 0.128 (≈ 0.307 µM) |  |  |  |  |  |  | < 0.0625 | < 0.0625 | 8 (≈ 19.2 µM) | 16 (≈ 38.4 µM) | 64 (≈ 154 µM) | 8 (≈ 19.2 µM) | < 0.0625 | 0.125 (≈ 0.3 µM) | 0.125 (≈ 0.3 µM) | < 0.0625 |  |  | MIC90 [25]: < 0.0625 µg/mL; MIC90 [28]: < 0.0625 µg/mL; MIC90 [30]: < 0.0625 µg/mL
CCOC(=O)C1=C(O)CC(c2ccccc2)N(C(=O)CCl)C1c1ccccc1 (stereo not given) | 64 (≈ 160 µM) | 32 (≈ 80 µM) | inactive | inactive | inactive |  | inactive | inactive | 32 (≈ 80 µM) | 64 (≈ 160 µM) | 64 (≈ 160 µM) | 32 (≈ 80 µM) | 64 (≈ 160 µM) | 16 (≈ 40 µM) |  | 64 (≈ 160 µM) |  | 32 (≈ 80 µM) | 128 (≈ 320 µM) | 16 (≈ 40 µM) | Ratio [33]: 1.56; Ratio [34]: 200
CCOC(=O)C1=C(OS(=O)(=O)c2ccc([N+](=O)[O-])cc2)CC(c2ccccc2)N(C(=O)CCl)C1c1ccccc1 (stereo not given) | 64 (≈ 109 µM) | 16 (≈ 27.3 µM) | inactive |  | inactive | inactive |  | inactive | 16 (≈ 27.3 µM) | 64 (≈ 109 µM) | 32 (≈ 54.7 µM) | 64 (≈ 109 µM) | 32 (≈ 54.7 µM) | 16 (≈ 27.3 µM) | 128 (≈ 219 µM) |  | 64 (≈ 109 µM) | 32 (≈ 54.7 µM) | 64 (≈ 109 µM) | 16 (≈ 27.3 µM) | Ratio [33]: 1.56; Ratio [34]: 200
